High-throughput results from PubChem BioAssay.
Most compounds without a hit are left out; they make up all but 4.4% or so of the library.
T cruzi inh – T. cruzi replication inhibition | T. cruzi beta-gal in NIH3T3, luminescence, 90 h | inhibition, % (concentration not given with the values) | 300,000 tested, 1.4% active | AID 1885;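 active means mean inhibition across valid replicates above about 55%, limit read from the data; inconclusive means mean below that limit but half or more replicates reach it; inactive means mean below it, under half of replicates reach it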;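 further: signal also drops with host cell toxicity which is not excluded here; 0% = plate median of DMSO wells and 100% = zero luminescence signal; higher percent means less beta-gal luminescence so fewer parasites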
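Test system: β-gal T. cruzi (Tulahuen C4) inside NIH/3T3 cells / Quantity: 5,000 cells/well / Measured by: luminescence from GalScreen with 0.05% NP40, read after 60 min / Medium: DMEM plus 2% FBS / Measure: parasite load inhibition, % / Reagent: Tulahuen C4 trypomastigotes, 5000/well / Schedule: co-culture of at least 90 h after 3 h attachment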
Calb FLC – affects C. albicans growth with fluconazole. C. albicans CaCi-2 + fluconazole, Alamar Blue growth, 48 h. growth inhibition, % (concentration not given with the values). 300,000 tested, 0.57% active. AID 1979;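 active means growth inhibition above about 58% in most replicates, limit read from the data, passing the limit was not always enough; inconclusive means exactly half the replicates above a set limit; inactive means most replicates below a set limit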;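 further: all wells also contain fluconazole at 8 µg/ml as a sub-toxic cotreatment; 0% = median of DMSO wells and 100% = median of geldanamycin control wells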
HSF-1 act – increases HSF-1 driven luciferase reporter signal. NIH3T3-HGL HSF-1 luciferase reporter, MG132, 8 h; 100% = twice DMSO control signal. activation, % at 9 µM. 300,000 tested, 1.7% active. AID 504408;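 active means mean replicate activation of at least 50% with a set share of replicates each reaching 50%; inconclusive means only one of those two conditions met; inactive means mean below 50% and too few replicates reaching it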;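 further: 0% = median of the neutral control wells and 100% = twice that signal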
HIF activator – HIF pathway transcriptional activation | U2OS HRE-luciferase reporter, luminescence; normalized: DMSO 0%, desferrioxamine 100% | activation, % at 7.5 µM (by protocol) | 300,000 tested, 0.32% active;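 active means mean activation of at least 10% of the iron chelator positive control signal, with at least half of replicates also reaching 10%; inconclusive means mean and replicate majority disagree about reaching 10%; inactive means mean and most replicates under 10%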
HSF1 inhib – HSF1 inhibition; NIH3T3-HGL HSE-luciferase, MG132-induced, luminescence 8 h; active compounds read low; 300,000 tested, 0.77% active; activity change, negative = inhibition, % at 7.5 µM (by protocol);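 active means more than half of replicate wells show activity change below -50%, luminescence cut by over half; inconclusive means some wells, but at most half, below -50%; inactive means no replicate well below -50%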;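 further: luciferase reports HSF-1 transcriptional activity via heat shock element; 0% = median of DMSO wells and -100% = zero luminescence signal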
* = called active by the depositor; u = inconclusive; x = no result shown.

SMILES	T cruzi inh	Calb FLC	HSF-1 act	HIF activator	HSF1 inhib
Cc1cc(C)cc(NC(=O)Nc2ccc(-n3ccc(C(F)(F)F)n3)cc2)c1	9.1	3.7	47.5	0.5	16.2
COc1ccccc1OCc1cc(C(=O)N2CCCC(OCc3cccnc3)C2)no1 (stereo unspecified)	18.6	-8.7	62.9*	2.2	38.6
O=C1CCC/C(=N/Nc2ccc(Cl)cc2)C1	9.0	105.7*	x	0.9	x
CC1CC(CN)CC(CO)C1 (stereo unspecified)	-15.6	-11.5	-0.4	-0.1	-0.4
Cc1cc(SCC(=O)N/N=C/c2ccccc2C(=O)O)c(C)cc1Br	1.9	3.7	26.3	21.2*	1.0
O=C1C=CC(=O)N1c1ccc(Sc2ccc([N+](=O)[O-])cc2)cc1	5.3	-3.4	81.9*	-0.1	41.5
CCc1ccc(NC(=S)NC2CC3CCCC(C2)N3Cc2cccs2)cc1 (stereo unspecified)	56.4*	-18.8	-14.1	0.0	-10.5
Cc1cccc2sc(N(CCN(C)C)C(=O)C3CCN(S(=O)(=O)c4cccs4)CC3)nc12	57.3*	-0.7	-6.8	0.2	5.2
Cc1c(C)c2ccc(OC(C)C(=O)NCCc3c[nH]c4ccccc34)cc2oc1=O (stereo unspecified)	14.7	3.8	3.6	-0.1	4.2
COc1ccc(-c2cc(C(=O)O)c(C)o2)cc1OC	-17.2	5.3	-65.5	-3.2	-60.7*
CCOC(=O)c1cc2c(=O)n3cccc(C)c3nc2n(CCOC)c1=NC(C)=O	8.2	19.2	-71.9	-0.3	-62.8*
Cc1ccc(NC(=O)c2cnn(-c3ccccc3)c2C)cc1	-3.1	-7.4	72.0*	0.3	36.7
COc1ccc(/C=C/C(=O)O)cc1S(=O)(=O)N1CCc2ccccc21	-8.0	-2.2	0.2	-1.5	11.1
COc1cc(/C=N/NC(=S)NC2CC3CCC2C3)ccc1O (stereo unspecified)	-4.5	-9.7	57.0*	5.5	35.9
Nc1ccc(Nc2nc3ccccc3[nH]2)cc1	-5.3	-0.5	1.6	-3.8	-1.9
O=C(NCC1CCCN(C(=O)c2cccc(C(F)(F)F)c2)C1)c1ccc(F)cc1 (stereo unspecified)	5.2	-3.3	-9.1	1.1	7.0
O=C(OC1CCOC1=O)c1ccc(N2CCCC2)c([N+](=O)[O-])c1 (stereo unspecified)	-15.2	8.5	0.0	0.0	-8.3
O=C1CCc2cc(NS(=O)(=O)c3ccc([N+](=O)[O-])cc3)cc3c2N1CC3	1.8	34.9	11.0	-4.0	13.3
Cc1ccc(O)c(CNc2cnc3ccccc3c2)c1	12.9	-1.5	29.9	1.7	20.3
O=C(NC12CC3CC(CC(C3)C1)C2)N1CCC(O)CC1	-5.2	4.9	-4.5	-0.7	-1.2
CCOC(=O)c1c(C)n(C)c2ccc(OCC(O)CNCCc3ccccc3)cc12 (stereo unspecified)	54.7*	-18.1	77.3*	-19.7	33.4
Cc1ccc(-n2c(C)cc(/C=c3/sc4nc5ccccc5n4c3=O)c2C)cc1	37.5	10.7	-84.8	-1.0	-81.8*
O=C(NCC1CCCO1)c1cccc(Oc2ccc([N+](=O)[O-])cc2Cl)c1 (stereo unspecified)	-1.2	22.2	3.4	-0.4	8.1
Cc1cc([N+](=O)[O-])ccc1NC(=O)CCC(=O)N1CCCCC1	-4.3	-0.2	-80.2	0.0	-76.5*
O=c1c(Cl)nc2cc(Cl)ccc2n1CCNc1ncc(C(F)(F)F)cc1Cl	17.2	-1.2	14.2	0.2	20.5
SMILES	T cruzi inh	Calb FLC	HSF-1 act	HIF activator	HSF1 inhib
CCc1ccc(C(=O)Cn2ncc(Cl)c(Cl)c2=O)cc1	59.7*	20.7	-79.5	4.4	-80.2*
Fc1cccc(/C=N/Nc2ccccn2)c1	16.9	-2.0	37.3	5.4	23.7
Cc1ccc(Nc2nnc(-c3ccccc3N)o2)cc1C	16.1	-3.7	33.0	12.8*	8.9
O=C(Nc1ccc(F)c(Cl)c1)C1CC2CCC1C2 (stereo unspecified)	23.0	-1.4	70.0*	-0.1	27.9
CCCCn1c(S(=O)(=O)O)nc2ccccc21	-6.8	-17.3	-9.5	-0.3	-2.2
COc1ccc(Cc2nnc(NC(=O)c3cccc(F)c3)s2)cc1OC	-14.0	-2.2	-0.7	1.9	-2.1
S=C(c1cn(Cc2ccc(Br)cc2)c2ccccc12)N1CCOCC1	1.4	12.5	53.7*	-0.3	12.9
COc1ccc(-c2nc3c(c(=O)[nH]c(=O)n3Cc3ccccc3)n2Cc2ccccc2)cc1	61.1*	20.9	27.4	-0.9	17.6
O=C(NC(=S)Nc1ccc2c(c1)OCCO2)c1ccccc1F	-14.4	39.0	86.4*	1.9	23.3
CC(CN1CCOCC1)OC(=O)C(c1ccccc1)c1ccccc1 (stereo unspecified)	8.1	3.3	-73.1	0.0	-62.7*
O=C(CN(c1ccccn1)S(=O)(=O)c1ccccc1)N/N=C/c1cccc([N+](=O)[O-])c1	-1.2	5.5	-4.4	0.1	-2.2
